Compounds with a hit are over-represented: about 2.3% of the library has one in this group of screens.
NPY-Y1 antag = NPY-Y1 receptor antagonists, primary screen, cell-based | HEK293-CNG Y1 cells, membrane potential fluorescence; NPY at EC95, then isoproterenol | inhibition, % at 3.6 µM | hit rate 1% among 200,000 | AID 1040, 2008;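 active means inhibition above the campaign mean inhibition of all tested compounds plus 3 SD, cut at about 20% in these data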;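 further: 0% = DMSO wells given NPY plus isoproterenol and 100% = isoproterenol alone without NPY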
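Assay system: HEK293 Y1/CNG channel cell line; Doses: single compound dose of 3.6 µM, 0.4% DMSO; Timing: dye 3 h, compound 60 min room temperature, stimulation 45 min; Technique: Membrane-potential fluorescent dye readout; Measure: % inhibition of NPY effect.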
NPY-Y2 PAM-ag = NPY-Y2 potentiators or agonists, primary screen, cell-based; Neuropeptide Y receptor type 2 (Homo sapiens), P49146; cells expressing NPY-Y2, potentiator/agonist read-out; activation, % at 3.6 µM; hit rate 0.45% among 220,000; in the data active means activation above about 27%;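 further: cells stimulated with NPY near EC25 plus isoproterenol at EC100; 0% = vehicle plus submaximal agonist and 100% = vehicle plus saturating agonist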
Target sequence (P49146 whole entry, looked up): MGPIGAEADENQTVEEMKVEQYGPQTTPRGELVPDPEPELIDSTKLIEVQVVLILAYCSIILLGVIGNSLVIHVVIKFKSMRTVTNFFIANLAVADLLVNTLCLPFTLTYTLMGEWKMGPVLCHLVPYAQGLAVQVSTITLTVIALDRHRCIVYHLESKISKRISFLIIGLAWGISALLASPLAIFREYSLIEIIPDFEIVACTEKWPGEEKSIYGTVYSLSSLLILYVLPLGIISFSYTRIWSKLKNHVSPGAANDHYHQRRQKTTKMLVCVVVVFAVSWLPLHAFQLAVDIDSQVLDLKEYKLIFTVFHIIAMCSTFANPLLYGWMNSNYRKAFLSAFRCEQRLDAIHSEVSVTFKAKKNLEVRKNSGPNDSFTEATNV
NPY Y2 blocker = NPY-Y2 receptor antagonists, primary screen, cell-based; hit rate 0.99% among 140,000; inhibition, % at 2.7 µM; Neuropeptide Y receptor type 2 (Homo sapiens), P49146; NPY-Y2 expressing cells, antagonist mode; in the data active means inhibition above about 17%;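 further: 0% = vehicle with agonist challenge and 100% = reference antagonist with challenge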
NPY1 pot ag = NPY-Y1 receptor potentiators or agonists, primary screen, cell-based; NPY-Y1 expressing cells, potentiator/agonist activation; activation, % at 3.6 µM; hit rate 0.37% among 220,000; in the data active means activation above about 33%, passing the limit was not always enough;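 further: cells stimulated with NPY at EC10 then isoproterenol at EC100; 0% = low agonist plus stimulus and 100% = saturating agonist plus stimulus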
m-calpain inh = inhibitors of pig calpain II, primary screen, biochemical, fluorogenic peptide substrate, 1536-well | purified calpain II, 30 min | inhibition, % at 16 µM | hit rate 0.37% among 220,000;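 active means inhibition above about 50%, limit read from the data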
Tb hexokinase = Trypanosoma brucei hexokinase 1 inhibitors, primary screen, biochemical, G6PDH-coupled NADH absorbance, MLSCN library | recombinant TbHK1, G6PDH-coupled NADH A340 | inhibition, % at 10 µM | hexokinase 1 [Trypanosoma brucei] | hit rate 0.11% among 220,000 | AID 1430, 2008;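 active means inhibition of 50% or more in the single-dose primary screen; inactive means inhibition below 50%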
NPY-Y1 antag ct = NPY-Y1 receptor antagonists, selectivity check, counter-screen for NPY-Y2 antagonist project, cell-based; shares compounds with NPY Y2 blocker; hit rate 19% among 710; cell-based NPY-Y1 antagonism counterscreen; inhibition, % at 3.6 µM; in the data active means inhibition above about 20%;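 further: cells challenged with NPY then isoproterenol with cAMP sensed through a CNG channel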
NPY2 antag conf = NPY-Y2 receptor antagonists, retest of hits, confirmation, HEK293-CNG cells, membrane potential fluorescence, triplicate; HEK293 NPY-Y2 CNG channel; hit rate 32% among 710; shares compounds with NPY Y2 blocker; inhibition, % at 2.8 µM; AID 1257, 2008;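 active means mean inhibition of triplicate wells above the hit cutoff set in the primary screen, cut at about 17% in these data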;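 further: 0% = DMSO with NPY challenge and 100% = BIIE0246 high control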
An asterisk follows results filed as active; i = inactive; nt = not tested or not shown.

SMILES	NPY-Y1 antag	NPY-Y2 PAM-ag	NPY Y2 blocker	NPY1 pot ag	m-calpain inh	Tb hexokinase	NPY-Y1 antag ct	NPY2 antag conf
CCOC(=O)c1c(NC(=O)C2C3C=CC(CC3)C2C(=O)O)sc(C)c1C (configuration not stated)	2	14	18*	18	2	-3	0	3
CCOC(=O)c1ccc(Nc2sc(C(=O)c3cccc([N+](=O)[O-])c3)c(N)c2C#N)cc1	nt	12	nt	-15	6	-71	nt	nt
O=C(O)c1cc(-c2ccc(/C=C3/SC(=S)N(Cc4ccccc4)C3=O)o2)ccc1Cl	-1	-10	nt	5	40	29	nt	nt
CCOc1ccc(N(CC(=O)NC2CCCC(C)C2C)S(=O)(=O)c2c(C)noc2C)cc1 (configuration not stated)	7	14	20*	-7	5	0	4	6
NC(=O)N/N=C/C=C/c1ccc(F)cc1	nt	5	nt	1	-7	-19	nt	nt
CCc1ccc(/C=N/NC(=S)NCCc2ccccc2)cc1	19	-13	33*	-4	0	-10	28*	30*
CCN1c2ccccc2-c2nc3ccccc3n2C1c1ccco1 (configuration not stated)	12	-4	19*	4	i	-11	16	7
c1ccc(-c2nnc(-c3ccccc3)o2)cc1	10	-11	5	-8	10	5	nt	nt
CN(C)CCN(C)Cc1ccccc1Sc1cccc2ccccc12	7	-18	11	-37	-11	10	nt	nt
O=C(NC(Nc1nc2ccc([N+](=O)[O-])cc2s1)(C(F)(F)F)C(F)(F)F)c1cccnc1	16	33*	18*	48*	38	-22	19	6
Cc1ccccc1NC(=O)C1CC(=O)N(c2ccccc2F)C1 (configuration not stated)	5	6	3	-28	4	3	nt	nt
CCN1CCc2c(OCC(=O)N3CCCCC3)cccc2C1=O	5	-1	nt	1	22	-1	nt	nt
COc1ccc(CN(C)C(=S)Nc2ccc(Cl)cc2)cc1	-2	-17	nt	1	30	9	nt	nt
Cc1cccc(/C(N)=N/OC(=O)COc2ccccc2Cl)c1	5	6	19*	-28	-4	0	8	15
NNC(=O)c1sccc1OCc1ccc(F)cc1	7	-23	nt	-10	-6	2	nt	nt
Fc1ccc(C(c2nnnn2Cc2cccs2)N2CCN(c3ccccc3)CC2)cc1 (configuration not stated)	9	-4	19*	-60	-3	6	14	5
Nn1c(Cc2cccc3ccccc23)nnc1SCc1c(Cl)cccc1Cl	2	-23	20*	-29	17	16	17	41*
O=C(Cn1nc([N+](=O)[O-])nc1Br)NC(c1ccccc1)c1ccccc1	5	3	2	3	13	4	nt	nt
Cc1cc(C)n(-c2nc(C)nc(N)n2)n1	6	15	20*	8	-42	2	6	1
Cc1ccc(C2CC(=O)c3cnc(N4CCc5ccccc5C4)nc3C2)cc1 (configuration not stated)	3	-6	3	12	21	-13	nt	nt
COc1ccc(CNC(=O)C(NC(C)=O)C(=O)Nc2ccc(OC)cc2)cc1 (configuration not stated)	5	2	21*	16	-42	-1	0	-1
Cn1c(-c2ccc(Br)o2)nc2ccccc21	7	-7	3	-16	-68	-6	nt	nt
Cc1ccc(S(=O)(=O)N2CCC(C(=O)O)CC2)cc1	-7	-5	nt	10	-38	1	nt	nt
CCn1c(/C=C/Nc2ccccc2)[n+](CC)c2cc(Cl)c(Cl)cc21	8	4	35*	0	25	-16	13	15
COc1ccc(C(C)=O)cc1CSc1nc2ccccc2c(=O)n1-c1ccccc1C	15	-1	20*	-12	-28	-8	11	13
SMILES	NPY-Y1 antag	NPY-Y2 PAM-ag	NPY Y2 blocker	NPY1 pot ag	m-calpain inh	Tb hexokinase	NPY-Y1 antag ct	NPY2 antag conf
O=C(CN(C(=O)c1csnn1)c1cccc2ccccc12)NC1CCCC1	-2	-3	nt	1	-23	-3	nt	nt
O=C(O)c1cccc(NC(=S)NC(NC(=O)c2cccc([N+](=O)[O-])c2)C(Cl)(Cl)Cl)c1 (configuration not stated)	nt	5	nt	9	0	4	nt	nt
COc1ccc(-c2cc(C(F)(F)F)nc(NCc3ccco3)n2)cc1OC	9	-17	18*	-3	-36	-5	15	13
Clc1ccc(OCCSc2nnnn2C2CCCCC2)cc1	16	1	22*	-11	6	35	17	21*
CCOC(=O)c1c(NC(=O)CSc2nnc(C)s2)sc2c1CCC(C)C2 (configuration not stated)	5	8	23*	-19	4	-15	25*	14
Cc1cc(C)c(S(=O)(=O)NCC(CCC(=O)O)C(F)(F)F)c(C)c1 (configuration not stated)	7	13	nt	1	-2	-3	nt	nt
COc1ccc2sc(N3C(=O)CC(Cc4cccc(C)c4)C3=O)nc2c1 (configuration not stated)	11	-27	27*	-25	-19	-1	12	9
COC(=O)c1ccc(OC)c(CSc2nnc(COc3cccc(C)c3)o2)c1	4	-9	23*	-25	24	-2	17	12
Clc1ccc(-c2cc(CSc3cccc(Cl)c3)on2)cc1	20	-32	17*	-67	18	7	10	16
COc1ccccc1NC(=O)c1ccccc1-c1nc(-c2ccccc2OC)no1	12	-20	9	-30	10	7	nt	nt
CC1CC(N(C(=O)c2ccccc2Cl)c2ccccc2)c2ccccc2N1 (configuration not stated)	8	-13	18*	3	-22	-11	62*	72*
CCOC(=O)c1c(-c2ccc(C)o2)csc1NC(=O)CSc1nnc(C)s1	17	-22	18*	-22	14	-6	13	16
O=C(c1ccccc1)c1c[nH]c(C(=O)NNc2ccccc2)c1	-1	1	nt	0	-21	-1	nt	nt
CC(/C=C1\SC(=S)N(NC(=O)c2ccc(C)cc2)C1=O)=C\c1ccccc1	13	-18	19*	-11	-14	-19	17	20*
CCCCN(C(=O)c1ccc2c(c1)OCO2)c1ccccc1	-2	16	nt	-4	22	-11	nt	nt
Cc1cc(Cl)c(OCCOCCN2CCCCC2)c(Br)c1	4	-5	3	10	-3	15	nt	nt

Assay outcomes as filed in PubChem.
